# CHOP inh – inhibitors of CHOP induction in ER stress response; CHO-K1 CHOP-promoter luciferase, tunicamycin-induced, 15-18 h; inhibition, % at 10 µM; 220,000 tested, 3.8% active;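 active = compounds that reduced the stress-induced luciferase reporter signal by more than about 70% of percent inhibition, limit read from the data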
# p-CIP stab down – lowers stability of the mouse p/CIP coactivator protein. Q05BA5. F442A p/CIP-EGFP cells, EGFP fluorescence, 16 h. 290,000 tested, 0.01% active. decrease of EGFP signal, % at 10 µM;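 active = EGFP signal decrease of at least 30% at 10 µM or well 3 SD below plate mean, unless failing retest; inactive = the rest, including hits failing retest or dose response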
# UPR CHOP act – activators of apoptotic arm of unfolded protein response (CHOP); AID 449763; activation, % at 10 µM; 330,000 tested, 0.34% active; CHO-CHOP luciferase reporter, UPR activation, luminescence; percent of tunicamycin response over DMSO baseline;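 active = at 10 µM dose, activation of 40% or more, normalized to positive control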
#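 System: CHO CHOP reporter cells. Amount: 500 cells per well. Buffer or medium: F12 medium, 10% FBS. Compound dosing: one dose, 10 µM in 0.5% DMSO. Incubation: 6 h compound exposure at 37 °C after overnight seeding. Technique: Steady-Glo luciferase luminescence. Benchmarks: tunicamycin and DMSO controls.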
# Beta2AR agonist – activates human beta-2 adrenergic receptor causing internalization; Am2.2-beta2AR cells, FAP receptor internalization, flow cytometry; response, % (no concentration beside the values); 340,000 tested, 0.43% active; AID 504454;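 active = response above a set limit, near 3 SD of response in nonfluorescent compounds, cut at about 42% in these data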
# XBP1 UPR activ – activators of adaptive arm of unfolded protein response (XBP1); activation, % at 20 µM; CHO-XBP1 luciferase reporter, IRE1-XBP1 UPR activation, luminescence; percent of tunicamycin response, DMSO as zero; 330,000 tested, 0.33% active;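 active = versus positive control, 20 µM dose yields 30% or more activation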
#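 Assay system: IRE1-XBP1 luciferase reporter CHO line. Input: 1000 cells/well. Buffer or medium: F12 with 10% serum. Doses: 20 µM, 1% DMSO. Times: overnight seeding at 37 °C, 6 h compound treatment at 37 °C. Technique: Steady-Glo luciferase glow luminescence, 10 min after reagent addition.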
# Dynein transport – blocks dynein driven cargo transport along microtubules; 3617.4 mouse cells, GR-EGFP nuclear translocation imaging; test concentration mostly 20 µM; stimulated with dexamethasone, 1 µM; active compounds read low; z-score, hits read low; 220,000 tested, 0.47% active;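 active = plate z-score of nuclear minus cytoplasmic receptor signal below a set negative limit, without overly bright fluorescence or cell loss, cut at about -3.5 in these data, passing the limit was not always enough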;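 also: z-score of nuclear minus cytoplasmic ring GR-EGFP intensity difference per well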
#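 Buffer or medium – tet-free medium with charcoal-stripped serum · Signal – automated 10x imaging of fixed Hoechst-stained cells · Also added – dexamethasone agonist, 1.0 µM final, for 30 min · Incubation – induction 48 h, compound 1 h, agonist 30 min · Read-out – GR-EGFP nuclear translocation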
# Dynein inh conf – dynein cargo transport inhibition, confirmation. calls only at 20 µM. AID 463116. shares compounds with Dynein transport. 1,000 tested, 69% active. 3617.4 GR-EGFP nuclear translocation imaging, dexamethasone-induced;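 active = inhibition of receptor movement into the nucleus at or above a set limit in both runs, with normal cell brightness and cell count; inconclusive = limit reached in only one run, brightness and count normal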;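 also: dexamethasone at 1 µM final in well for 30 min; nuclear minus cytoplasmic GR-EGFP mean intensity difference in channel 2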
# Hits are given with their value; - = inactive; ? = inconclusive; . = no result shown; + = active, no number. Shown is part of a subset that was picked to be rich in hits.
SMILES,CHOP inh,p-CIP stab down,UPR CHOP act,Beta2AR agonist,XBP1 UPR activ,Dynein transport,Dynein inh conf
Nc1c(C(=O)c2ccccc2)sc2nsc(SCCN3CCCC3)c12,-,-,-,-,-,-,-
CCc1nnc(NS(=O)(=O)c2ccc(NC(=S)NC(=O)/C=C/c3ccccc3)cc2)s1,-,-,-,-,-,-,.
CC1CCc2cc(F)ccc2N1C(=O)CCl (stereo unspecified),92,-,.,-,.,-5.4,+
CC1=Nc2ccccc2/C1=C\c1nc(-c2ccccc2)oc1O,-,-,-,-,-,-,.
O=[N+]([O-])c1ccc2c(c1)N([O-])C1(CCCCC1)[N+]2=O,95,-,.,-,.,-3.6,+
COc1ccc(NC(=O)CCc2nc3ccccc3s2)c(OC)c1,-,-,-,-,-,-5.7,-
COc1cc(C2SCC(=O)N2CCN2CCCCC2)ccc1O (stereo unspecified),-,-,-,-,-,-,.
c1ccc2c(-c3[nH]ncc3CNCCCn3ncc4ccccc43)cccc2c1,-,-,-,-,-,-,.
O=c1/c(=C/c2ccccn2)sc2n1CN(c1ccccc1)CN=2,-,-,-,-,-,-,.
COCCN(CC(=O)NC1CCCCC1)C(=O)/C=C/C(=O)c1ccc(OC)cc1O,108,-,.,91,.,-3.7,+
Cc1ccc(N2C(=O)C(F)(F)C2c2ccccc2)cc1 (stereo unspecified),-,-,-,-,-,-,.
Nc1nc(CCl)nc(Nc2ccc3ccccc3c2)n1,-,-,.,-,.,-4.3,+
O=C(OCCN1C(=O)c2cccc3c(N4CCOCC4)ccc(c23)C1=O)c1ccc(Cl)cc1Cl,-,-,.,-,.,-,+
COc1ccc(C(=O)Cn2c(C)nc([N+](=O)[O-])c2Br)cc1,-,-,-,-,-,-5.8,+
Cc1csc(C(C#N)C(=O)c2ccc(S(=O)(=O)N3CCCC3)cc2)n1 (stereo unspecified),-,-,-,-,-,-,.
CC(=O)NC(CSC(CC(=O)c1ccco1)c1ccc(C)cc1)C(=O)O (stereo unspecified),-,-,-,-,-,-4.3,-
Cc1cc(C)cc(N=Cc2[nH]c3ccc(Br)c(Cl)c3c2O)c1,103,-,.,.,.,-,+
CC1CCN(C(=O)CS(=O)(=O)Cc2ccccc2)CC1,.,-,-,-,-,.,.
Cc1ccc(CN2CCC(n3nccc3NC(=O)C3CCOC3)CC2)cc1C (stereo unspecified),.,-,-,-,-,.,.
CC(=O)n1cc(N(C(=O)CCl)c2ccc([N+](=O)[O-])cc2)c2ccccc21,106,-,-,61,-,-5,+
Cc1ccccc1OCCNC(=O)CSc1ccc(C(F)(F)F)cc1[N+](=O)[O-],-,-,-,-,-,-,.
CCCCCCC1CC(CCC(=O)Nc2ccc([N+](=O)[O-])cc2)C(=O)O1 (stereo unspecified),84.3,-,-,-,-,-,.
N#CC(C#N)=C1C=CC=CN1/C(=C\c1ccco1)C(=O)c1ccc(Br)cc1,109,-,.,75,.,-4.8,+
O=c1/c(=C/c2ccc(O)c([N+](=O)[O-])c2)sc2nc3ccccc3n12,-,-,.,-,.,-,.
CCC(=O)N1CCN(c2ccc(NC(=O)c3ccc([N+](=O)[O-])o3)cc2)CC1,-,-,.,-,.,-4,+
SMILES,CHOP inh,p-CIP stab down,UPR CHOP act,Beta2AR agonist,XBP1 UPR activ,Dynein transport,Dynein inh conf
Cn1c2ccccc2c2cc(/C=N/NC(=O)c3cc(O)cc(O)c3)ccc21,.,-,-,-,-,.,.
Cc1ccc2sc(N(CCCN(C)C)C(=O)c3ccc(Br)s3)nc2c1C,-,-,-,-,-,-,.
COc1cccc(C(=S)N2CCOCC2)c1OS(=O)(=O)c1ccc(Cl)cc1,.,-,-,-,-,.,.
CCOc1ccc(-c2nnc(NC(=O)c3ccc(OCC(C)C)c(OC)c3)o2)cc1,90.8,-,-,-,-,-,.
N#CCCn1cc(C=C(C#N)C#N)c(-c2ccc(-c3ccccc3)cc2)n1,-,-,-,-,-,-4.1,?
Cc1ccc(S(=O)(=O)/N=c2\ccc(Cl)cn2C(F)F)cc1,-,-,-,-,-,-3.8,-
Cc1cc(C)n(C(C[N+](=O)[O-])c2ccc(Cl)cc2)n1 (stereo unspecified),-,-,-,-,-,-5.6,-
CCOC(=O)C1=C(SCC)c2cc3c(n2C1=O)CCCC3,-,-,-,-,-,-3.6,+
CCN1N=C(c2ccccc2)Cn2c1nc1ccccc12,-,-,-,-,-,-,.
Cc1cccc(Cn2ncc(Cl)c(Cl)c2=O)c1,-,-,-,-,-,-4.3,+
COc1cccc(/C=C/C(=O)c2ccc(C)c([N+](=O)[O-])c2)c1,-,-,-,-,-,-4,+
COC(=O)c1ccc(NC(=O)CCS(=O)(=O)c2ccc3c(c2)NC(=O)C(C)S3)cc1 (stereo unspecified),.,-,-,-,-,.,.
COc1ccc(S(=O)(=O)N2CCOC2CNC(=O)C(=O)NCc2ccccc2Cl)cc1 (stereo unspecified),.,-,-,-,-,.,.
COc1ccc(NC(=O)C(=O)NCC(c2ccco2)N2CCc3ccccc32)cc1 (stereo unspecified),.,.,-,-,-,.,.
NC(=O)N/N=C/c1c(Sc2nnnn2-c2ccccc2)nc2ccccn2c1=O,-,-,-,-,-,-5.3,-
CCN(CC)Cc1cc(O)c(CN(CC)CC)cc1O,-,-,.,-,.,-4.9,+
Cc1cc(C)c2c(=O)n(CC(=O)NC3CCCC3)sc2n1,-,-,-,-,-,-4.2,+
COCC1=C(C(=O)OC)C(c2cccs2)n2ncnc2N1 (stereo unspecified),-,-,-,-,-,-,.
CNc1c2cccc(C)c2nc2c(C(=O)NCCN(C)C)cccc12,.,.,.,-,.,.,.
Cc1cc(/C=N\NC(=O)CC(=O)NC2CCCCC2)c(C)n1-c1cccc(Cl)c1Cl,-,-,-,-,-,-,.
CN1C(=O)C(O)(CC(=O)/C=C\c2ccc3c(c2)OCO3)c2ccccc21 (stereo unspecified),-,-,-,-,-,-4.6,+
CCCn1nc(-c2ccccc2)c2nc3ccccc3nc21,-,-,-,.,-,-,-
CCc1oc(C(=O)O)cc1CN(CC)CC,-,-,-,-,-,-,.
N#CC1=C(N)OC2=C(CCC/C2=C/c2ccoc2)C1c1ccoc1 (stereo unspecified),-,-,.,.,.,-,.
Cc1ccc(C(=O)C(c2ccccc2)N2Cc3ccccc3C2=N)cc1 (stereo unspecified),-,-,-,81,-,-,.
Cc1ccc(S(=O)(=O)N(CC(=O)Nc2ccc(C(N)=O)cc2)C(=O)N2CCN(C)CC2)cc1,.,.,-,-,-,.,.

# Assay outcomes deposited in PubChem by several laboratories.
